Assay outcomes deposited in PubChem BioAssay by several laboratories.
The list is not random: actives were taken first. Their share in the collection is about 6.4%.
Tb MetRS inh = Trypanosoma brucei MetRS inhibition. purified T. brucei MetRS, ATP depletion, Kinase-Glo luminescence. inhibition, % at 11.9 µM. 360,000 tested, 0.4% active. AID 624268;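 active = inhibition above a per-plate cutoff of the control wells' mean inhibition plus 3 SD, cut at about 5.5% in these data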;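 note: 0% = DMSO wells median and 100% = median of wells with control inhibitor compound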
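Material – parasite MetRS enzyme · Medium – HEPES-MgCl2-KCl buffer plus DTT, spermine, BSA, pyrophosphatase · Reagent – ATP, methionine and E. coli bulk tRNA substrates · Times – 15 min enzyme-compound preincubation, 2 h reaction, 10 min detection, 25 °C · Measured by – luminescence of leftover ATP · Evaluation – percent inhibition relative to median high and low control wells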
NR3A LBD binder = modulates the human NR3A ligand-binding domain; Tm shift relative to glycine control, % at 25 µM; NR3A LBD differential scanning fluorimetry, Tm shift; 0% = protein alone, 100% = glycine-bound protein; AID 1259313; 340,000 tested, 2.5% active;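 active = melting temperature shift of at least 10% of the positive control shift, at one fixed dose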
CHOP inhibitor = inhibitors of CHOP induction in ER stress response. AID 2732. CHO-K1 CHOP-promoter luciferase, tunicamycin-induced, 15-18 h. inhibition, % at 10 µM. 220,000 tested, 3.8% active;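 active = compounds that reduced the stress-induced luciferase reporter signal by more than about 70% of percent inhibition, limit read from the data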;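 note: 0% = tunicamycin plus vehicle and 100% = wells without tunicamycin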
WT yeast gro inh = growth inhibition of WT yeast, mitochondrial fusion screen | inhibition, % at 10 µM | mitochondrial fusion phenotypic screen, WT strain | 190,000 tested, 2.1% active | AID 1362; in the data active = inhibition above about 58%; tested in S. cerevisiae
MPTP block = inhibitors of mitochondrial permeability transition pore; isolated mouse mitochondria, Ca2+ swelling absorbance, 30 min; inhibition, % at 10 µM; 360,000 tested, 1.4% active; AID 602449;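 active = inhibition of 50% or more, scaled per plate between neutral and stimulator controls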;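 note: 0% = DMSO wells given calcium and 100% = 1 mM EGTA wells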
EBV gp42 block = EBV gp42 inhibition; Q1HVG2; Fluorescence polarization binding assay, mP read-out; inhibition, % (tested at 21.74 µM); 220,000 tested, 0.42% active; AID 1085; in the data active = inhibition above about 50%
Target sequence (Q1HVG2 whole entry, looked up): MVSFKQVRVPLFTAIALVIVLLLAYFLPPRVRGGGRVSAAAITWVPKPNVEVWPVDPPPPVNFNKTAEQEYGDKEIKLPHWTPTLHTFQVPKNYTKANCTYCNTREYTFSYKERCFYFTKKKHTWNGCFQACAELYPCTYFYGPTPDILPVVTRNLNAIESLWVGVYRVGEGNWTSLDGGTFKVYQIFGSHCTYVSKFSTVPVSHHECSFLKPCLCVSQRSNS
The depositor's hits bear a star; x = not tested or not shown; ! = repeats disagree.

SMILES	Tb MetRS inh	NR3A LBD binder	CHOP inhibitor	WT yeast gro inh	MPTP block	EBV gp42 block
Cc1ccccc1-c1nc(-c2ccc(NC(=O)c3ccc4c(c3)OCO4)cc2)no1	-1	34*	40	-6	8	-18
O=C(CSc1nc2ccccc2o1)NCc1ccc2c(c1)OCO2	2	-1	79*	5	1	-4
CCOc1ccc(-c2nnc(NC(=O)c3ccc(OCC(C)C)c(OC)c3)o2)cc1	0	-2	91*	64*	1	-10
O=C(O)CCCC(=O)N1CCN(C(c2ccccc2)c2ccccc2)CC1	0	-1	-3	13	2	16
CC(C)(C)C(=O)Nc1cc2nn(-c3ccccc3)nc2cc1Cl	0	1	80*	12	-2	-2
COC(CNC(=O)c1ccc2c(=O)n(Cc3ccc4c(c3)OCO4)c(=S)[nH]c2c1)OC	-1	-1	x	x	0	x
COc1cccc(C(=O)COc2ccc3ccc(=O)oc3c2)c1	0	16*	-13	0	0	1
CCOc1ccc(N/C=C/C(=O)c2ccc3ccccc3c2)c([N+](=O)[O-])c1	-1	37*	16	-2	1	0
Cc1cc(=O)[nH]c(SCc2cccc3ccccc23)n1	-1	-4	x	x	0	x
O=c1ccccn1Cc1c(Cl)cccc1Cl	-1	0	-18	73*	-2	-2
COc1ccc(NC(=S)NCCC(c2ccccc2)c2ccccc2)c(OC)c1	-1	-4	51	65*	0	-3
COc1ccc(C(=O)Nc2cccc(/C=C/c3nc4ccccc4c(=O)[nH]3)c2)cc1	0	9	91*	x	2	-10
CCn1c(=O)c(C(=O)NNS(=O)(=O)c2ccc(Cl)cc2)c(O)c2ccccc21	0	-5	84*	29	-30	-1
O=C(C1c2ccccc2Oc2ccccc21)N1CCN(c2ccc(Cl)cc2)CC1	0	2	-32	26	0	7
COc1ccc(CC(=O)OCC(=O)Nc2cccnc2Cl)cc1OC	0	-2	-10	0	1	-5
O=S(=O)(c1cccc(C(F)(F)F)c1)c1ccc(O)cn1	0	11*	x	x	3	x
COc1cc(C=NNc2ccc(S(=O)(=O)Nc3ccccc3C(=O)O)cc2[N+](=O)[O-])ccc1O	0	19*	x	x	7	x
C[C@H](CO)N1C[C@H](C)[C@@H](CN(C)C(=O)Nc2ccc(C(F)(F)F)cc2)Oc2c(NC(=O)Nc3ccccc3)cccc2C1=O	0	15*	x	x	-1	x
CCc1c(C(C)=O)oc2ccc3c(C)cc(=O)oc3c12	0	0	30	x	3	-11
CCn1c(O)c(/C=C2\C=Nc3ccccc32)sc1=Nc1ccc(C)cc1	0	18*	44	6	30	-2
COc1ccc(-c2cc(-c3nnc(-c4ccncc4)o3)c3ccccc3n2)cc1	0	-6	9	11	2	-28
Cc1nc(N2CCCCC2)c2c(-c3cccs3)csc2n1	-1	-2	52	69*	-2	-15
CCCc1nnc(NS(=O)(=O)c2ccc(OC)cc2)s1	-3	10*	1	5	-3	-8
O=[N+]([O-])c1ccc(NN=Cc2ccccc2O)nc1	0	26*	x	x	8	x
NC(=O)c1c(NC(=O)C2c3ccccc3Oc3ccccc32)sc2c1CCCCC2	-1	-4	74*	13	2	12
SMILES	Tb MetRS inh	NR3A LBD binder	CHOP inhibitor	WT yeast gro inh	MPTP block	EBV gp42 block
CCN(CC)Cc1c(-c2ccccc2)[nH]c2ccc(C)cc2c1=O	-1	3	13	-5	1	-6
COc1nc(NCc2ccco2)nc(NC2CCCCC2)n1	-1	0	-16	17	0	2
O=C1C2ON(c3ccccc3)C(c3ccccc3F)C2C(=O)N1c1ccccc1 (configuration not stated)	0	-14	80*	18	4	-19
COc1ccc(C(C)=O)cc1CSc1nc2ccccc2o1	-2	0	61	13	0	-4
O=C(Nc1cc(Cl)ccc1C(=O)O)c1ccc(CN2C(=O)c3ccccc3C2=O)cc1	0	13*	x	x	2	x
COC(=O)Cc1ccc(NC(=S)Nc2ccccn2)cc1	0	-4	73*	10	-1	-4
c1cncc(-c2nc3ccccc3[nH]2)c1	1	2	11	21	0	-3
Nc1nc(SCc2ccccn2)c2ncn(C3CCCC3)c2n1	0	0	x	x	0	x
Cc1cccc(C)c1NC1=NC(=S)N(c2ccccc2)C12CCOC(C)(C)C2 (configuration not stated)	-1	0	-17	-6	-2	-17
C[C@@]12C(=O)N(CC3CCCO3)CC(=O)N1[C@@H]1c3ccccc3OC[C@@H]1[C@@H]2c1ccccc1 (some centres not stated)	-1	2	x	x	0	x
Cc1ccc(OCCn2c(=S)[nH]c3c(N)ncnc32)cc1	0	2	-3	-5	-1	-27
Cc1cccc(/C=N/NC(=O)c2ccc(Br)cc2)c1	1	-18	-4	-7	8	-13
COc1nc(C)nc(C)c1Oc1ccc(Cl)cc1Cl	3	0	21	x	2	-14
O=C1CN(CN2CCCCC2)C(=O)CN1CN1CCCCC1	-1	x	x	x	-1	x
COc1ccccc1NS(=O)(=O)c1cccc(NC(=O)NCCCl)c1	-1	-1	15	x	6	-13
COc1ccc2c(c1)CC/C(=C\Nc1ccc3c(c1)OCO3)C2=O	-2	2	-10	x	2	-23
O=C(Cc1ccc(S(=O)(=O)N2CCOCC2)s1)Nc1cc(C(F)(F)F)ccc1N1CCCC1	0	-1	x	x	-1	x
Cc1ccc(Nc2nc(COC(=O)COc3ccc(C=O)cc3)cs2)cc1	0	10*	43	2	-1	-8
COc1cccc(N2CCN(c3ncccn3)CC2)c1	0	0	-3	7	-1	8
COc1ccc(CN2CCN(C(c3ccc(F)cc3)c3ccc(F)cc3)CC2)c(OC)c1OC	-2	13*	x	x	41	x
COc1cc2cc3c(N)c(C(=O)Nc4sc(C)c(C)c4C#N)sc3nc2cc1OC	-1	19*	81*	12	2	4
CC(C)(C)c1cc(C(=S)N2CCN(CCO)CC2)cc(C(C)(C)C)c1O	0	11*	20	3	-1	-5
